Columns and labels:
[1] = molecular target: Beta-1 adrenergic receptor (Homo sapiens) (UniProt P08588); test: Displacement of [3H](-)CGP12177 beta1 adrenergic receptor at 10 uM
How it was run: (§1)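 Radioligand binding panel run by a contract lab (CEREP). Percent inhibition of specific radioligand binding was measured at a single primary test concentration of 10.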

[2] = molecular target: Adrenergic receptor alpha-2 (Rattus norvegicus) (UniProt P22086+P19328+P22909); test: Displacement of [3H]RX821002 from rat alpha2 adrenergic receptor at 10 uM after 30 mins by liquid scintillation counting; how it was run: as §1
[3] = molecular target: Histamine H2 receptor (Homo sapiens) (UniProt P25021); test: Displacement of [I125}APT from histamine H2 receptor at 10 uM; how it was run: as §1
[4] = molecular target: 5-hydroxytryptamine receptor 2A (Homo sapiens) (UniProt P28223); test: Displacement of [3H]Ketanserin from human recombinant 5HT2A receptor expressed in CHO cells at 10 uM after 15 mins by liquid scintillation counting; type: cell-based; how it was run: as §1
[5] = molecular target: 5-hydroxytryptamine receptor 7 (Homo sapiens) (UniProt P34969); test: Displacement of [3H]LSD from human recombinant 5HT7 receptor expressed in CHO cells at 10 uM after 120 mins by liquid scintillation counting; type: cell-based; how it was run: as §1
[6] = molecular target: Sodium-dependent noradrenaline transporter (Homo sapiens, UniProt P23975); test: Inhibition of [3H]noradrenaline uptake at human NET expressed in HEK293 cells after 10 mins by scintillation counting
[7] = system: Mus musculus; test: Toxicity in mouse assessed as increase in locomotor activity at 50 mg/kg, po up to 5 mins relative to vehicle treated control; type: organism-based; design: dose 50 mg/kg, route oral; details: in vivo
How it was run: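 Mice were dosed orally at 50 mg/kg and 30 min later placed singly in new 35×35×35 cm plastic cages under dim light with sound attenuation. Activity was logged by a monitoring apparatus at intervals up to 30 min, and the 5 min point was analysed. Mean ± SEM; one-way ANOVA, Scheffe post hoc, versus control.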

[8] = molecular target: T1, D(1A) dopamine receptor (Homo sapiens, UniProt P21728); test: Displacement of [3H]SCH23390 from dopamine D1 receptor at 10 uM; how it was run: as §1
[9] = molecular target: T1, D(1A) dopamine receptor; test: Displacement of [3H]SCH23390 from dopamine D1 receptor
How it was run: (§2)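 A primary screen at a single concentration was run first; compounds giving >80% inhibition of radioligand binding went on to full concentration–response curves to obtain IC50 (CEREP contract assay).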

[10] = molecular target: Beta-2 adrenergic receptor (Homo sapiens) (UniProt P07550); test: Displacement of [3H](-)CGP12177 beta2 adrenergic receptor at 10 uM; how it was run: as §1
[11] = molecular target: 5-hydroxytryptamine receptor 2B (Homo sapiens) (UniProt P41595); test: Displacement of [3H]Mesulergine from human recombinant 5HT2B receptor expressed in CHO cells at 10 uM after 30 mins by liquid scintillation counting; type: cell-based; how it was run: as §1
[12] = molecular target: Adrenergic receptor alpha-1 (Rattus norvegicus) (UniProt P15823+P23944+P43140); test: Displacement of [3H]Prazosin from rat alpha1 adrenergic receptor at 10 uM after 60 mins by liquid scintillation counting; how it was run: as §1
[13] = molecular target: Histamine H1 receptor (Cavia porcellus) (UniProt P31389); test: Displacement of [3H]Pyrilamin from guinea pig histamine H1 receptor at 10 uM after 10 mins by liquid scintillation counting; how it was run: as §1
[14] = system: Mus musculus; test: Antidepressant activity in mouse assessed as decrease in immobility at 20 mg/kg, po administered 30 mins prior to testing by tail suspension test relative to vehicle control; type: functional; design: scale not given: the % may be the effect or the level left
How it was run: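 Oral doses of 10–50 mg/kg (three doses) were given once, 30 min before testing. Mice were hung by adhesive tape 1 cm from the tail tip, 75 cm above the tabletop. Immobility was recorded for 5 min, scored blind, 10–12 mice per group, against vehicle controls. One-way ANOVA with Scheffe post hoc test; p<0.05 significant.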

[15] = Elimination half life in Sprague-Dawley rat at 1 mg/kg, iv; type: ADME, organism-based; design: dose 1 mg/kg, route intravenous; details: in vivo, read-out: beta t1/2 (converted)
How it was run: (§3)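 Male SD rats, three per group, fasted overnight until 6 h after dosing, were given a single 1 mg/kg iv dose into the femoral vein. Blood was sampled at 5, 15 and 30 min and at 1, 2, 4 and 6 h. Plasma was stored frozen and assayed by LC/MS/MS.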

[16] = Cmax in Sprague-Dawley rat at 1 mg/kg, iv; type: ADME, organism-based; design: dose 1 mg/kg, route intravenous; details: in vivo; how it was run: as §3
[17] = AUC (0 to infinity) in Sprague-Dawley rat at 1 mg/kg, iv; type: ADME, organism-based; design: time infinity, dose 1 mg/kg, route intravenous; details: plasma; how it was run: as §3
[18] = AUC (0 to infinity) in Sprague-Dawley rat at 10 mg/kg, po; type: ADME, organism-based; design: time infinity, dose 10 mg/kg, route oral; details: plasma
How it was run: (§4)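 Male SD rats, three per group, fasted overnight until 6 h post-dose, received a single oral dose of 10 mg/kg. Heparinized blood was drawn at 5, 15 and 30 min and at 1, 2, 4, 6, 8, 12 and 24 h. Plasma was frozen and analysed by LC/MS/MS for Cmax, Tmax, terminal t1/2 and AUC0-inf.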

[19] = Tmax in Sprague-Dawley rat at 10 mg/kg, po; type: ADME, organism-based; design: dose 10 mg/kg, route oral; details: in vivo; how it was run: as §4
[20] = Oral bioavailability in Sprague-Dawley rat at 10 mg/kg; type: ADME, organism-based; details: in vivo
How it was run: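 Bioavailability in male SD rats (n=3 per group, fasted overnight to 6 h post-dose) came from a 10 mg/kg oral dose and a 1 mg/kg iv dose via the femoral vein. Plasma drug levels over time were measured by LC/MS/MS.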

[21] = molecular target: 5-hydroxytryptamine receptor 1B (Homo sapiens) (UniProt P28222); test: Displacement of [I125]CYP from 5HT1B receptor at 10 uM; how it was run: as §1
[22] = Cmax in Sprague-Dawley rat at 10 mg/kg, po; type: ADME, organism-based; design: dose 10 mg/kg, route oral; details: in vivo; how it was run: as §4
[23] = Elimination half life in Sprague-Dawley rat at 10 mg/kg, po; type: ADME, organism-based; design: dose 10 mg/kg, route oral; details: in vivo, read-out: beta t1/2 (converted); how it was run: as §4
[24] = molecular target: Adrenergic receptor alpha-1 (Rattus norvegicus, UniProt P15823+P23944+P43140); test: Displacement of [3H]Prazosin from rat alpha1 adrenergic receptor after 60 mins by liquid scintillation counting; how it was run: as §2

Sequence of 5-hydroxytryptamine receptor 2B (Homo sapiens) (P41595 whole entry): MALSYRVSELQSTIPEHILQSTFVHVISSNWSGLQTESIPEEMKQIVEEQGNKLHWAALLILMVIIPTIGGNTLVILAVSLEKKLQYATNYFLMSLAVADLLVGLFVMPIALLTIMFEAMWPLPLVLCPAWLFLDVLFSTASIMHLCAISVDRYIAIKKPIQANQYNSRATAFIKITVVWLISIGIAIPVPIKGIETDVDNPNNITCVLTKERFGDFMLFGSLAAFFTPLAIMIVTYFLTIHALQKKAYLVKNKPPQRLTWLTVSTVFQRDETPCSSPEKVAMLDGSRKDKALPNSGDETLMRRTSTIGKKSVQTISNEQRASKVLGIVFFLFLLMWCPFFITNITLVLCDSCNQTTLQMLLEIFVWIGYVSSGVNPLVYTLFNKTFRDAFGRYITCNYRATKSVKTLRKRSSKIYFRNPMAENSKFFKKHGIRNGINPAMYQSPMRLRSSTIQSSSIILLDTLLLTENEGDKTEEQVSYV
Sequence of Histamine H2 receptor (Homo sapiens) (P25021 whole entry): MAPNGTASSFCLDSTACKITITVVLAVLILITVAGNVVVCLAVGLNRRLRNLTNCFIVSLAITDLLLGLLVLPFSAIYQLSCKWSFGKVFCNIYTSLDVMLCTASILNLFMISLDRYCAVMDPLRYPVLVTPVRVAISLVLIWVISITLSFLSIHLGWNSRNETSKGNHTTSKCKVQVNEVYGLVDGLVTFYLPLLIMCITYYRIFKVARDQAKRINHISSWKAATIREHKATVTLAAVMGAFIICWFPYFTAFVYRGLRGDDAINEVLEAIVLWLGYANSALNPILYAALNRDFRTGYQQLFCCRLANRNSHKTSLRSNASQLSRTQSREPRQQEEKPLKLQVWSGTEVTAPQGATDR
Sequence of 5-hydroxytryptamine receptor 2A (Homo sapiens) (P28223 whole entry): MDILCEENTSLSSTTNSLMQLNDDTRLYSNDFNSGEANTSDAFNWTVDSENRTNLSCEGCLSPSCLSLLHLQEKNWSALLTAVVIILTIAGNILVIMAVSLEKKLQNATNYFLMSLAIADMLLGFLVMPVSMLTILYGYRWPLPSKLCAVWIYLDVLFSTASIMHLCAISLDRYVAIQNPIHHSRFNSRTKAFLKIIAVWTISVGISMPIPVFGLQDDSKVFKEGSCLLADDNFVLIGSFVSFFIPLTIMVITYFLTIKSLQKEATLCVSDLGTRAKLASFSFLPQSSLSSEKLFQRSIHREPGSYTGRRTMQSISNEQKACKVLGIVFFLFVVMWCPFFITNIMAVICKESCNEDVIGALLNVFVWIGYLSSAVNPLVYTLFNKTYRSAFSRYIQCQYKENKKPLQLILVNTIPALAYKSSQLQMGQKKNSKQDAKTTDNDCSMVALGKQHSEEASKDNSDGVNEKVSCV
Sequence of 5-hydroxytryptamine receptor 7 (Homo sapiens) (P34969 whole entry): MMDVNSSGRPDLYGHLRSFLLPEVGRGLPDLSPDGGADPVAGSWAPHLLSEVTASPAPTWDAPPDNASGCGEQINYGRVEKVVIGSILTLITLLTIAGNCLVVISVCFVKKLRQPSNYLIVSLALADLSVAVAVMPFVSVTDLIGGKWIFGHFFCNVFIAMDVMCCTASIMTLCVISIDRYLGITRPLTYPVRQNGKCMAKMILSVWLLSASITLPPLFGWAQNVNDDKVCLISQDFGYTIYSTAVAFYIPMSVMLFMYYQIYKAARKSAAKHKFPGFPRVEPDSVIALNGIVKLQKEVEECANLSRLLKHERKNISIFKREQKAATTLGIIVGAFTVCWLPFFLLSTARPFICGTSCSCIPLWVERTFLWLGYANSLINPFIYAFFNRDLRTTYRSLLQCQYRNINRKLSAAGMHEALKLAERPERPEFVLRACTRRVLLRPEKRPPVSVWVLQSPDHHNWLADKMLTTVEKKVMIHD
T1 sequence (P21728 whole entry): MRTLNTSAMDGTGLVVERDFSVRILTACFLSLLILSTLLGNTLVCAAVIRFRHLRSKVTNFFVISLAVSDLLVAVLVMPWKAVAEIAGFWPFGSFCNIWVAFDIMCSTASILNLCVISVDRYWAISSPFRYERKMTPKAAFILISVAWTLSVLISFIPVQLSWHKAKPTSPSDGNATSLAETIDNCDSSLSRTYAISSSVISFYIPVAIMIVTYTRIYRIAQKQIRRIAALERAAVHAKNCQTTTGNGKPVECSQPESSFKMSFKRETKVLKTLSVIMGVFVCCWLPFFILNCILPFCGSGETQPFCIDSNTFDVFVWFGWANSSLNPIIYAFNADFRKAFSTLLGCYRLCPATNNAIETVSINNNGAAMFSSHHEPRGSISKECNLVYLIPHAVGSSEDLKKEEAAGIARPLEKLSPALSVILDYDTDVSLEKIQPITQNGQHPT
Sequence of Beta-2 adrenergic receptor (Homo sapiens) (P07550 whole entry, looked up): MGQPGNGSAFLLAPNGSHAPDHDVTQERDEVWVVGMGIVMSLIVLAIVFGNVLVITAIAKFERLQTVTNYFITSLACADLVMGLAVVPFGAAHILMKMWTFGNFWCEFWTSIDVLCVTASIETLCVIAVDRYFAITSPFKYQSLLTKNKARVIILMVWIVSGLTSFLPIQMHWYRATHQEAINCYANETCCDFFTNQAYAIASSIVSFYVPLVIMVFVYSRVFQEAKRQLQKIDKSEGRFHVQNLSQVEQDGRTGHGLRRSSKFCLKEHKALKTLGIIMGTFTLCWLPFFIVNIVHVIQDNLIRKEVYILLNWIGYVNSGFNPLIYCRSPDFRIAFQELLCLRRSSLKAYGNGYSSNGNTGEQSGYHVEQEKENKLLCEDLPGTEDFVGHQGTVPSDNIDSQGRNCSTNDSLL
Sequence of Histamine H1 receptor (Cavia porcellus) (P31389 whole entry): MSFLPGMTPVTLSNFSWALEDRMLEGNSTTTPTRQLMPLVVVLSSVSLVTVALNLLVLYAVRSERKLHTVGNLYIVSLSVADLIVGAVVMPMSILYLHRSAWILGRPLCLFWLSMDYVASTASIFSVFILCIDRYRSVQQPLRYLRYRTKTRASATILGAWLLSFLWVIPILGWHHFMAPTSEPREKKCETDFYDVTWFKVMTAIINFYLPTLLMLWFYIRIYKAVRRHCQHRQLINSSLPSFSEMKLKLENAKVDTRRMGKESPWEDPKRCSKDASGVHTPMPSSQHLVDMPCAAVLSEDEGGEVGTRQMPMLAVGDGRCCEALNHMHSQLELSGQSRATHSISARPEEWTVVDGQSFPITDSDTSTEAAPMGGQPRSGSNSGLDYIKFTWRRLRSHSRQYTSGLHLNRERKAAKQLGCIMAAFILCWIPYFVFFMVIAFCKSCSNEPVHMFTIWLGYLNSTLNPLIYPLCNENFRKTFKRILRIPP
Sequence of Beta-1 adrenergic receptor (Homo sapiens) (P08588 whole entry, looked up): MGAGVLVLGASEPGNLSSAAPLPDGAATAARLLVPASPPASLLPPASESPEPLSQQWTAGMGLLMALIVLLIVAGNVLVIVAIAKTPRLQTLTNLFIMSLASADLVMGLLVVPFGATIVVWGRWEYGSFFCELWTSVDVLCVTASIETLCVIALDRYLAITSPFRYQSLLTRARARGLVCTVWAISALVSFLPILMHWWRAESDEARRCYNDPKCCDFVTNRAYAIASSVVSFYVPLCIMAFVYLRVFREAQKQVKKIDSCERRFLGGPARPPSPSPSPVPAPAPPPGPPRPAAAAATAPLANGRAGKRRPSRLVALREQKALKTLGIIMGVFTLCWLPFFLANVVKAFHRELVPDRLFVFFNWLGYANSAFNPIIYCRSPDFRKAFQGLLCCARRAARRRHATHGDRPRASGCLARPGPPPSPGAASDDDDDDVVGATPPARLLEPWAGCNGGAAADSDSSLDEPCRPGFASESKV
Sequence of 5-hydroxytryptamine receptor 1B (Homo sapiens) (P28222 whole entry): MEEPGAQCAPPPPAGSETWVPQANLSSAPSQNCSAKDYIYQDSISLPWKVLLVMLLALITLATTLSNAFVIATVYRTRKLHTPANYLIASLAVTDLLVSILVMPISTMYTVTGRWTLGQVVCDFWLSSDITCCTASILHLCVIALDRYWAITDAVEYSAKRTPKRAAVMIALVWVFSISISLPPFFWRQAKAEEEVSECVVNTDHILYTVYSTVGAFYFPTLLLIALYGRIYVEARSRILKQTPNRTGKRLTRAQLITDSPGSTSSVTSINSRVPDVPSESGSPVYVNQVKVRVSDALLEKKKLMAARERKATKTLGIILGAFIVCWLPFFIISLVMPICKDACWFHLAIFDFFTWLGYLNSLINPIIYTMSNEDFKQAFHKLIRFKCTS
Sequence of Sodium-dependent noradrenaline transporter (P23975 whole entry): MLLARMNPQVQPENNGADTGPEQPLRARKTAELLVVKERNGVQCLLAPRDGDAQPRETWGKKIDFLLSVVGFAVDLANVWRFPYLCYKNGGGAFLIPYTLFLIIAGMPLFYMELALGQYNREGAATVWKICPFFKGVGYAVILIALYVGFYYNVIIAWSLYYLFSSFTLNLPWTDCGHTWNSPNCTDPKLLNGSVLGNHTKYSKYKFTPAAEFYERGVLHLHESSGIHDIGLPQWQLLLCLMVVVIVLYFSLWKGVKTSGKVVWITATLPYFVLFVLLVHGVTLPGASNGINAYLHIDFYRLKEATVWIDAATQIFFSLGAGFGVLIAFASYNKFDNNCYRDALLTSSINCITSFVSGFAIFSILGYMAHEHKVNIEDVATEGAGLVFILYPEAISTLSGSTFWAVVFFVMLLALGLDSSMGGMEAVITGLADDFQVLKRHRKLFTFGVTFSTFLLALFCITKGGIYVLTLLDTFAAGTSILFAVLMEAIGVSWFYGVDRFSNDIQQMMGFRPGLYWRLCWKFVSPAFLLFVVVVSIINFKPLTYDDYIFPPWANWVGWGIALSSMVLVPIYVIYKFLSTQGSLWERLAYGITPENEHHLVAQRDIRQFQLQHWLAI

| inhibition [1] [%] | inhibition [2] [%] | inhibition [3] [%] | inhibition [4] [%] | inhibition [5] [%] | IC50 [6] [nM] | inhibition [8] [%] | inhibition [10] [%] | inhibition [11] [%] | inhibition [12] [%] | inhibition [13] [%] | half-life [15] [h] | Cmax [16] [ng/mL] | AUC(0-inf) [17] [ng·h/mL] | AUC(0-inf) [18] [ng·h/mL] | Tmax [19] [h] | bioavailability [20] [%] | inhibition [21] [%] | SMILES | Activity [7] | Activity [14] [%] | other results |
| --- | --- | --- | --- | --- | --- | --- | --- | --- | --- | --- | --- | --- | --- | --- | --- | --- | --- | --- | --- | --- | --- |
| 33.4 | 27.3 | 14.9 | 42.6 | 29.7 | 385 | 35.6 | 49.8 | 14.5 | 51.2 | 45.3 | 2.5 | 653 | 1020 | 5720 | 0.5 | 55.8 | 6.5 | OC(CCN1CC=C(Cc2ccccc2)CC1)c1csc2ccccc12 (racemic) | Non-toxic | 51 | Cmax [22]: 923 ng/mL; half-life [23]: 3.5 h |
| 15.3 | 43.5 | 6.7 | 0.9 | 19.2 | 265 | 47.9 | 14.7 | 4.9 | 84.3 | 12.5 | 2.3 | 750 | 1230 | 5440 | 0.7 | 44.1 | 9.7 | OC(CCN1CCC(O)(Cc2ccccc2)CC1)c1ccc(Cl)c(Cl)c1 (racemic) | Non-toxic | 42 | IC50 [24]: 8000 nM; Cmax [22]: 897 ng/mL; half-life [23]: 2.9 h |

The remaining lines, values behind:

| SMILES | inhibition [1] [%] | inhibition [2] [%] | inhibition [3] [%] | inhibition [4] [%] | inhibition [5] [%] | IC50 [6] [nM] | inhibition [8] [%] | inhibition [10] [%] | inhibition [11] [%] | inhibition [12] [%] | inhibition [13] [%] | half-life [15] [h] | Cmax [16] [ng/mL] | AUC(0-inf) [17] [ng·h/mL] | AUC(0-inf) [18] [ng·h/mL] | Tmax [19] [h] | bioavailability [20] [%] | inhibition [21] [%] | Activity [7] | Activity [14] [%] | other results |
| --- | --- | --- | --- | --- | --- | --- | --- | --- | --- | --- | --- | --- | --- | --- | --- | --- | --- | --- | --- | --- | --- |
| OC(CCN1CC=C(Cc2ccccc2)CC1)c1cc2ccccc2s1 (racemic) | 41.2 | 32.5 | 8.2 | 31.5 | 43.5 | 327 | 85.6 | 16.7 | 6.1 | 0.8 | 0.1 | – | – | – | – | – | – | – | Non-toxic | 21 | IC50 [9]: 9650 nM |
| COc1ccc2cc(C(O)CCN3CC=C(Cc4ccccc4)CC3)ccc2c1Cl (racemic) | 46.7 | 32.9 | 33.2 | 15.6 | 5.8 | 420 | 27.1 | 28.5 | – | 45.6 | 10.6 | – | – | – | – | – | – | 10.2 | Non-toxic | 42 | – |
| OC(CCN1CC=C(Cc2ccccc2)CC1)c1ccc(Cl)c(Cl)c1 (racemic) | 58.9 | 16.2 | 15.6 | 4.8 | 0.5 | 178 | 33.3 | 62.3 | 33.5 | 35.6 | 31.2 | – | – | – | – | – | – | 0.6 | Non-toxic | 51 | – |

— ChEMBL document CHEMBL2046296, “Synthesis and antidepressant activity of arylalkanol-piperidine derivatives as triple reuptake inhibitors” (Eur J Med Chem, 2012)
